Hits are enriched below; roughly 0.89% of the tested compounds scored in any of these assays.
MIN6 prolif = inducers of beta-cell replication in MIN6 cells. hit rate 0.29% among 330,000. proliferation, % at 10 µM. MIN6 cells proliferation, ATPlite luminescence, 48 h; cells starved in 0.2% serum; 100% = growth in 10% serum;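 active means compounds whose signal lies at least 3.5 SD above the mean of all wells on their plate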;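 further: 0% = DMSO-treated cells in low-serum medium and 100% = 10% serum control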
XiGFP reactiv = X-chromosome reactivation activator; XiGFP mouse fibroblasts, % GFP-positive cells imaging, 3 d; cells co-treated with 5-aza-dC sensitizer; scaled so ellipticine positive control = 100%; activation, % at 7.58 µM; hit rate 0.055% among 360,000;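 active means mean normalized replicate activation at least 10% and every replicate at or above 10%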;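 further: 0% = median of on-plate neutral control wells and 100% = ellipticine 6 µM median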
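Assay system – SV40-immortalized XiGFP fibroblast cells, line 68-5-11 · Buffer or medium – DMEM supplemented with 5-aza-dC as sensitizing agent · Dosing – one concentration, pinned · Benchmarks – positive control ellipticine, 6 µM final · Times – 3 days compound exposure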
Arrestin-AP2 inh = inhibitors of human beta-arrestin and AP2 interaction; FITC-arrestin peptide / GST-AP2 beads, flow cytometry; AP2 beta2 appendage carries R879A mutation; inhibition, % at 10 µM; hit rate 0.31% among 340,000; AID 504490;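 active means inhibition above a set limit, near 3 SD of compounds lacking own fluorescence, cut at about 54% in these data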;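 further: plate controls were DMSO wells for no effect and 5 µM unlabelled arrestin peptide for full effect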
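Material – AP2 appendage R879A on GSH beads · Buffer or medium – PBS with 0.05% Tween 20 and 0.1% BSA · Probe or stimulus – fluorescein-tagged arrestin peptide at 50 nM final · Incubation – compound with beads 12 min RT, then probe 1 h RT · Detection – high-throughput flow cytometry of beads, ex 488, em 535 nm · Evaluation – percent response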
NTR1 ag = NTR1 (human) agonism; P30989; NTR1-U2OS beta-arrestin-GFP spot imaging, agonist mode; activation, % at 20 µM; hit rate 0.17% among 330,000;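 active means activation at or above 40% of the spot to cytoplasm intensity ratio, with at least 20 cells analyzed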;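 further: 0% = DMSO without peptide and 100% = 100 nM NTR1 peptide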
Target sequence (P30989 whole entry, looked up): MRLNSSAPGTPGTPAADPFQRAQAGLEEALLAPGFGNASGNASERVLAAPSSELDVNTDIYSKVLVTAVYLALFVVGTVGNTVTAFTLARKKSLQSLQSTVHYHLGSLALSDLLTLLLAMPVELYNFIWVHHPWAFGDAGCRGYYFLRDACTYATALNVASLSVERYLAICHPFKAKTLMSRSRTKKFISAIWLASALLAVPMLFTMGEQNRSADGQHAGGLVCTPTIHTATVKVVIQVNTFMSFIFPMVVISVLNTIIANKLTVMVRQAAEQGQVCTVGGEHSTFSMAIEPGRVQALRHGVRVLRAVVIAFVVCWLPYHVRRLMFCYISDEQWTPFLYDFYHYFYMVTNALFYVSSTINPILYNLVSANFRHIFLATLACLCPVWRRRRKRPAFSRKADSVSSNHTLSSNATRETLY
T cell modulator = T cell immune modulators affecting CD8 T cell-vesicle binding | 2C CD8+ T cell-vesicle binding, flow cytometry; active compounds read low | response (vesicle binding), % at 7 µM | hit rate 0.068% among 330,000;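 active means response, share of CD8 T cells binding vesicles, and their 90th percentile fluorescence all below set limits, cut at about 80% in these data, passing the limit was not always enough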;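 further: values below 100% mean blocked vesicle binding to the CD8+ T cells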
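Assay system – 2C mouse CD8+ T cells · Also added – QL9-loaded Drosophila micro-vesicles · Timing – Cell–vesicle co-incubation 1.5 h at 37 °C, staining 20 min on ice · Signal – flow cytometry of vesicle-bound cells · Measure – percent CD8+ FL2 mean versus row control · Controls – Peptide-free naked vesicles (low) and QL9 vesicles with 0.7% DMSO vehicle (high)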
V-ATPase pH = yeast V-ATPase proton transport regulation by pHLuorin. AID 504577. hit rate 0.37% among 350,000. S. cerevisiae, pHLuorin cytosolic pH fluorescence. response, % at 10 µM; in the data active means response mostly above about 7.3%, no sharp cut-off; inactive means mostly below about 5.4%; further: actives read high
V-ATPase pH SP = yeast V-ATPase proton transport regulation. shares compounds with V-ATPase pH. S. cerevisiae pHLuorin cytosolic pH. response, % at 10 µM. hit rate 2% among 980; in the data active means response above about 24%;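 further: plate controls were vehicle wells for no effect and positive control wells for full effect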
Active calls of the source: *; i = inactive; · = no result shown.

SMILES | MIN6 prolif | XiGFP reactiv | Arrestin-AP2 inh | NTR1 ag | T cell modulator | V-ATPase pH | V-ATPase pH SP
Cc1cc(Br)ccc1NC(=O)CN(C)C(=O)C1CCN(C(=O)c2ccc(F)cc2)CC1 | 2 | 0 | 17 | 2 | 306 | 12* | 1
COc1cc(C)nc(NS(=O)(=O)c2ccc(C)cc2)n1 | 0 | · | 3 | 0 | 259 | 4 | ·
COc1ccc(CC(=O)N2CCC(n3nccc3NC(=O)C3CC3)CC2)cc1 | 0 | 0 | -6 | -1 | 174 | 1 | ·
O=C(O)C1CCCCC1C(=O)NCCCCc1ccccc1 (centres undefined) | -3 | · | 28 | 0 | 270 | 1 | ·
CCOC(=O)Cc1csc(NC(=O)COc2ccccc2)n1 | -2 | · | 4 | 0 | 292 | 11* | 0
CCN(CC)C(=O)CNC(=O)Cc1ccc(Cl)cc1 | 1 | · | 24 | 3 | 483 | 9.5* | 2
CC(=O)c1nn(-c2cccc(C)c2)cc1C(=O)c1cccc(Br)c1 | -1 | 0 | 10 | 7 | 432 | 5.5* | 1
CCOC(=O)C1(C(=O)OCC)NC(=O)CC1CC (centres undefined) | · | 0 | 3 | · | · | 12* | -1
O=C(N[C@H]1CC[C@@H](CCn2cc(-c3ccccn3)nn2)O[C@@H]1CO)c1ccccc1 | · | 0 | · | · | · | · | ·
COc1cccc(C2C(C(=O)OCc3ccccc3)=C(C)Nc3ncnn32)c1OC (centres undefined) | 2 | 0 | 17 | -2 | 102 | 8.5* | -2
CCCNC(=O)C[C@@H]1CC[C@@H]2[C@@H](COc3ccc(NC(=O)c4cscn4)cc3C(=O)N2C)O1 | · | 0 | · | · | · | · | ·
CC(NC(=O)COC(=O)/C=C/c1cccc(C(F)(F)F)c1)c1ccccc1 (centres undefined) | 1 | 0 | 10 | 2 | 266 | 21* | -3
CCOC(=O)c1[nH]c2c(c1-c1ccccc1)C(=O)CC(c1ccc(OCC)cc1)C2 (centres undefined) | -4 | 0 | 6 | 6 | 252 | 11* | -6
COCCn1c(SCC(=O)NNC(=O)c2ccccc2)nc2ccccc2c1=O | -5 | 0 | -2 | 0 | 245 | 11* | -2
O=C(CSc1nnc(-c2ccccc2)o1)NC1CC1 | 0 | 0 | 25 | 1 | 326 | 0 | -1
CN(C)C(=O)c1cccc(-c2ccc3c(c2)[C@@H]2[C@@H](CCN2C(=O)c2ccc4c(c2)OCO4)[C@H](CO)N3)c1 | · | 0 | · | · | · | · | ·
CCCNC[C@H]1[C@@H](c2ccc(-c3cccc(C#N)c3)cc2)[C@@H](CO)N1C(C)=O | · | 0 | · | · | · | · | ·
CO[C@@H]1CN(C)C(=O)c2cc(NC(=O)c3cc(C)on3)ccc2OC[C@H](C)N(CC2CC2)C[C@@H]1C | · | 0 | · | · | · | · | ·
CNC[C@H]1OCCCC[C@H](C)Oc2ccc(NS(=O)(=O)c3c(C)noc3C)cc2C(=O)N([C@H](C)CO)C[C@@H]1C | · | -1 | · | · | · | · | ·
O=[N+]([O-])c1cc([N+](=O)[O-])c(N2CCCCCC2)cc1NCCO | 2 | · | 11 | 9 | 244 | 8.3* | -1
CC(C)Cn1c(N)c(C(=O)COC(=O)c2ccc3ccccc3n2)c(=O)n(C)c1=O | 0 | · | 2 | -3 | 243 | 2 | ·
C/C(=N\NC1=NCCN1)c1ccc(N)c([N+](=O)[O-])c1 | -4 | 0 | -3 | 0 | 400 | 1 | ·
CN1CCCC(OC(=O)c2ccccc2F)C1 (centres undefined) | -2 | 0 | 38 | 0 | 161 | 9.4* | -2
O=C(/C=C/c1cccc(F)c1)Nc1cc(S(=O)(=O)N2CCOCC2)ccc1N1CCCC1 | 0 | 0 | 17 | 0 | 258 | 6.5* | 2
O=C(Cc1ccncc1)N1CC(=O)N2[C@H](C1)[C@@H](c1ccc(C3=CCCC3)cc1)[C@@H]2CO | · | 0 | · | · | · | · | ·
SMILES | MIN6 prolif | XiGFP reactiv | Arrestin-AP2 inh | NTR1 ag | T cell modulator | V-ATPase pH | V-ATPase pH SP
CNC(=O)C1CCN(S(=O)(=O)c2c(C)noc2/C=C/N(C)C)CC1 | -3 | 0 | -17 | -1 | 800 | 2 | ·
Cc1cccc(NC(=O)Nc2cccnc2)c1C | 5 | 0 | -10 | 0 | i | -1 | ·
CCCCCn1nc(C(=O)N(CCOC)c2c(N)n(CCCC)c(=O)[nH]c2=O)c2ccccc2c1=O | 1 | 0 | -10 | -2 | 428 | 13* | -2
O=C(Cn1c(CO)nc2ccccc21)NCCc1ccccc1 | 5 | 0 | 7 | 3 | 215 | 8.1* | 1
O=C(NCC[C@@H]1CC[C@H](NC(=O)c2cnccn2)[C@@H](CO)O1)Nc1ccc(F)cc1 | · | 1 | · | · | · | · | ·
Cc1nn(-c2ccccc2)c(Cl)c1/C=C1\C(=O)N(C)C(=S)N1C | 4 | 0 | -23 | 3 | 321 | 47* | 2
COCCCNC(=O)C(Cc1ccccc1)NS(=O)(=O)c1ccc2c(c1)c(=O)n(C)c(=O)n2C (centres undefined) | 3 | · | 7 | -1 | 209 | 16* | -2
Cc1ccc(S(=O)(=O)NCCC(=O)N2CCN(S(=O)(=O)c3cccc(F)c3)CC2)cc1C | 1 | 0 | 24 | 0 | 151 | 9.1* | -5
Cc1cc(NC(=O)C2CCCCC2)n(-c2nc3ccccc3[nH]2)n1 | -4 | · | -4 | 18 | 401 | 2 | ·
O=C(CSc1nnc(-c2ccccc2)o1)NC1CCS(=O)(=O)C1 (centres undefined) | 0 | 0 | 2 | 2 | 237 | 3 | 3
Cc1c(C(=O)O)sc(=S)n1-c1ccc(Cl)cc1 | 2 | · | -10 | -1 | 551 | 2 | 0
CO[C@H]1CN(C)C(=O)c2ccc(NC(=O)C3CCC3)cc2OC[C@H](C)N(Cc2cccnc2)C[C@@H]1C | · | 0 | · | · | · | · | ·
C[C@H](CO)N1C[C@H](C)[C@H](CN(C)Cc2cccnc2)Oc2cc(-c3cccnc3)ccc2S1(=O)=O | · | 0 | · | · | · | · | ·
O=C(Cc1ccc([N+](=O)[O-])cc1)Nc1cccc(C(F)(F)F)c1 | -2 | 0 | 14 | -1 | 177 | 12* | -2
O=C(C[C@H]1CC[C@@H]2[C@H](COC[C@@H](O)CN2C(=O)Nc2ccc(Cl)c(Cl)c2)O1)NCc1ccc(Cl)c(Cl)c1 | · | 0 | · | · | · | · | ·
O=C(O)c1ccc(CS(=O)(=O)Cc2ccccc2F)o1 | -1 | 0 | -3 | -1 | 0 | 9.0* | 0
CCC(=O)N1CCC2(CC1)CN(S(C)(=O)=O)[C@H](CO)c1[nH]c3cc(OC)ccc3c12 | · | 0 | · | · | · | · | ·
CSc1ncccc1C(=O)N1CCN(S(=O)(=O)c2ccc3ccccc3c2)CC1 | -1 | 0 | -8 | 0 | 192 | 10* | 1
O=C(O)c1ccc(-c2nnc(-c3ccc([N+](=O)[O-])cc3)o2)cc1 | -1 | 0 | 42 | 0 | 318 | 9.4* | 2
COc1ccc(NC(=O)Nc2ccc3c(c2)C(=O)N([C@H](C)CO)C[C@H](C)[C@@H](CN(C)S(=O)(=O)c2c(C)noc2C)OCCCC[C@H](C)O3)cc1 | · | 0 | · | · | · | · | ·

High-throughput results as filed in PubChem.
